Values after ≈ are worked out from the molar mass of the structure shown.
Key:
[1] = biological target: T1, Farnesyltransferase, putative (Leishmania major, UniProt Q4Q5W4); test: Inhibition of Leishmania major recombinant squalene synthase expressed in Escherichia coli by liquid scintillation counter
T1 sequence (Q4Q5W4 whole entry): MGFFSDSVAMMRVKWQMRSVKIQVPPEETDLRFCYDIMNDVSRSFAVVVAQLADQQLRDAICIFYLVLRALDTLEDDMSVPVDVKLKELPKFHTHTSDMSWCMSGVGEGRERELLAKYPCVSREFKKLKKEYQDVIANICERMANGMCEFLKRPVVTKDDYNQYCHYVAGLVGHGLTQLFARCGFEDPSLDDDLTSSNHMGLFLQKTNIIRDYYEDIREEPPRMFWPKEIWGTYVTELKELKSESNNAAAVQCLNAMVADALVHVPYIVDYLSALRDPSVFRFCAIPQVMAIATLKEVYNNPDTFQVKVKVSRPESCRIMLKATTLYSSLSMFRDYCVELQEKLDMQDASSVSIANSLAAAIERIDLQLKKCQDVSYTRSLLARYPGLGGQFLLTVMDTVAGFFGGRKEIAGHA
In short: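 Soluble E. coli extract expressing L. major SQS truncated by 16 N-terminal and 40 C-terminal residues. Buffer: 50 mM phosphate pH 7.4, 20 mM MgCl2, 5 mM CHAPS, 1% Tween 80, 10 mM DTT, BSA, 0.25 mM NADPH, and a glucose-6-phosphate/G6PDH regenerating system. Substrate 0.5 μM radiolabelled farnesyl pyrophosphate. Squalene band counted by scintillation. IC50 from hyperbolic plot of five concentrations in duplicate, usually run twice.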

[2] = tested on: Leishmania amazonensis; test: Antileishmanial activity against Leishmania mexicana amazonensis promastigotes by trypan blue exclusion method; format: functional, organism-based
In short: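 L. mexicana amazonensis promastigotes cultured in liver infusion-tryptose medium with lactalbumin and 10% FCS at 26°C, unagitated. Cultures started at 2 × 10⁶ cells/ml and drug added at 0.5–1 × 10⁷ cells/ml. Density counted by electronic particle counter and hemocytometer. Viability by trypan blue exclusion. Triplicate growth experiments.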

[3] = tested on: Leishmania amazonensis; test: Inhibition of sterol biosynthesis in Leishmania mexicana amazonensis promastigotes assessed as reduction in exogenous cholesterol level at 1 uM after 96 hrs by gas-liquid chromatography; format: functional; parameters: scale not given: the % may be the effect or the level left
In short: (§1)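 L. mexicana promastigotes exposed to compound for 96 h. Total lipids extracted and neutral sterols separated from polar lipids by silicic acid column chromatography. Sterols analysed by TLC and by quantitative capillary gas-liquid chromatography with mass spectrometry. Composition expressed as mass % of free sterols, compared with untreated control.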

[4] = tested on: Leishmania amazonensis; test: Inhibition of sterol biosynthesis in Leishmania mexicana amazonensis promastigotes assessed as reduction in endogenous 5-dehydro episterol level at 1 uM after 96 hrs by gas-liquid chromatography; format: functional; parameters: scale not given: the % may be the effect or the level left; in short: as §1
[5] = tested on: Leishmania amazonensis; test: Inhibition of sterol biosynthesis in Leishmania mexicana amazonensis promastigotes assessed as reduction in endogenous episterol level at 1 uM after 96 hrs by gas-liquid chromatography; format: functional; parameters: scale not given: the % may be the effect or the level left; in short: as §1
[6] = tested on: Leishmania amazonensis; test: Inhibition of sterol biosynthesis in Leishmania mexicana amazonensis promastigotes assessed as reduction in exogenous cholesterol level at 3 uM after 96 hrs by gas-liquid chromatography; format: functional; parameters: scale not given: the % may be the effect or the level left; in short: as §1
[7] = tested on: Leishmania amazonensis; test: Inhibition of sterol biosynthesis in Leishmania mexicana amazonensis promastigotes assessed as reduction in endogenous 5-dehydro episterol level at 3 uM after 96 hrs by gas-liquid chromatography; format: functional; parameters: scale not given: the % may be the effect or the level left; in short: as §1
[8] = tested on: Leishmania amazonensis; test: Inhibition of sterol biosynthesis in Leishmania mexicana amazonensis promastigotes assessed as reduction in endogenous episterol level at 3 uM after 96 hrs by gas-liquid chromatography; format: functional; parameters: scale not given: the % may be the effect or the level left; in short: as §1
[9] = tested on: Leishmania donovani; test: Antileishmanial activity against Leishmania donovani MHOM/ET/67/L82 axenic amastigotes after 72 hrs by resazurin assay; format: functional, organism-based; settings: MHOM/ET/67/L82, 72 h
In short: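 L. donovani MHOM/ET/67/L82 amastigotes grown axenically at 37°C in synthetic minimal medium at pH 5.4 with 10% heat-inactivated FBS under 5% CO2. 1 × 10⁵ amastigotes per well with seven threefold dilutions, 30 to 0.041 μg/ml. After 72 h, resazurin added for 2–4 h more. Fluorescence read at ex 536/em 588 nm. IC50 taken from sigmoidal curve. Run in duplicate, with an independent repeat for actives.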

[10] = tested on: L6; test: Cytotoxicity against rat L6 cells after 72 hrs by resazurin assay; format: cell-based; settings: L6, 72 h
In short: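 L-6 cells seeded at 4 × 10⁴ cells/ml in RPMI 1640 with 10% FBS and 2 mM L-glutamine. After 24 h, medium replaced with serial drug dilution and incubated for 72 h at 37°C in 5% CO2. Resazurin added for 2–4 h, fluorescence read at ex 536/em 588 nm. IC50 from sigmoidal curve. Duplicate, with an independent repeat for actives.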

[11] = tested on: Trypanosoma cruzi; test: Antitrypanosomal activity against trypomastigotes of Trypanosoma cruzi Tulahuen C2C4 containing lacZ gene in rat L6 cells after 4 days by chlorophenol red-beta-D-galactopyranoside/Nonidet assay; format: functional, organism-based; settings: Tulahuen C2C4, L6, 96 h
In short: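 L-6 rat myoblasts seeded at 2,000 cells/well in RPMI 1640 with 10% FBS and 2 mM L-glutamine. After 24 h, 5,000 T. cruzi Tulahuen C2C4 lacZ trypomastigotes added with serial drug dilution. Incubated at 37°C in 5% CO2 for 4 days. CPRG/Nonidet substrate added and colour read at 540 nm after 2–4 h. IC50 from sigmoidal curve. Duplicate determinations.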

[12] = tested on: Trypanosoma brucei rhodesiense; test: Trypanocidal activity against Trypanosoma brucei rhodesiense STIB 900 bloodstream form after 72 hrs by resazurin assay; format: functional, organism-based; settings: STIB 900, 72 h
In short: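 T. b. rhodesiense STIB 900 bloodstream forms in MEM with 2-mercaptoethanol and 15% heat-inactivated horse serum, with serial drug dilutions. Incubated 72 h at 37°C in 5% CO2. Resazurin added for 2–4 h more, fluorescence read at ex 536/em 588 nm. IC50 from sigmoidal curve. Duplicate, with an independent repeat for actives.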

[13] = tested on: Plasmodium falciparum; test: Antiplasmodial activity after 48 hrs against chloroquine and pyrimethamine-resistant Plasmodium falciparum K1 in human erythrocytes by [3H]hypoxanthine uptake; format: functional, organism-based
In short: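 P. falciparum K1 in human red cells in RPMI 1640 with 5% Albumax, exposed to serial drug dilutions. Incubated 48 h at 37°C under reduced oxygen, then 0.5 μCi [³H]hypoxanthine per well for 24 h more. Cells harvested onto glass-fibre filters and counted by scintillation. Result expressed as % of untreated control, with IC50 from sigmoidal curve. Duplicate, plus an independent repeat for actives.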

[14] = tested on: Leishmania amazonensis; test: Inhibition of sterol biosynthesis in Leishmania mexicana amazonensis promastigotes assessed as reduction in endogenous cholesta-5,7,24-trien-3beta-ol level at 10 uM after 96 hrs by gas-liquid chromatography; format: functional; parameters: scale not given: the % may be the effect or the level left; in short: as §1
[15] = tested on: Leishmania amazonensis; test: Inhibition of sterol biosynthesis in Leishmania mexicana amazonensis promastigotes assessed as reduction in endogenous cholesta-7,24-dien-3beta-ol level at 10 uM after 96 hrs by gas-liquid chromatography; format: functional; parameters: scale not given: the % may be the effect or the level left; in short: as §1
[16] = tested on: Leishmania amazonensis; test: Inhibition of sterol biosynthesis in Leishmania mexicana amazonensis promastigotes assessed as reduction in exogenous cholesterol level at 10 uM after 96 hrs by gas-liquid chromatography; format: functional; parameters: scale not given: the % may be the effect or the level left; in short: as §1
[17] = tested on: Leishmania amazonensis; test: Inhibition of sterol biosynthesis in Leishmania mexicana amazonensis promastigotes assessed as reduction in endogenous 5-dehydro episterol level at 10 uM after 96 hrs by gas-liquid chromatography; format: functional; parameters: scale not given: the % may be the effect or the level left; in short: as §1
[18] = tested on: Leishmania amazonensis; test: Inhibition of sterol biosynthesis in Leishmania mexicana amazonensis promastigotes assessed as reduction in endogenous episterol level at 10 uM after 96 hrs by gas-liquid chromatography; format: functional; parameters: scale not given: the % may be the effect or the level left; in short: as §1

Row | Compound | IC50 [1] [µM] | MIC [2] [µM] | Activity [3] [%] | Activity [4] [%] | Activity [5] [%] | Activity [6] [%] | Activity [7] [%] | Activity [8] [%] | IC50 [9] [µM] | IC50 [10] [µM] | IC50 [11] [µM] | IC50 [12] [µM] | IC50 [13] [µM] | Activity [14] [%] | Activity [15] [%] | Activity [16] [%] | Activity [17] [%] | Activity [18] [%] | IC50 [2] [µM]
1 | CCOC(=O)c1ccc(C2=CN3CCC2CC3)cc1 | 0.18 | 1 (≈ 0.257 µg/mL) | 52.2 | 36.3 | 11.5 | 73.4 | 13.4 | 13.2 | 1 | 265 | 16 | 35.1 | 11.6 | – | – | – | – | – | –
2 | C1=C(c2cc3ccccc3s2)C2CCN1CC2 | > 1 | 10 (≈ 2.41 µg/mL) | 47.9 | 28.6 | 24.5 | 62.3 | 15.5 | 22.2 | 1.2 | 146 | 64.2 | 5.6 | 12 | – | – | – | – | – | –
3 | OC[C@@H]1CC2CCN1C[C@@H]2C#Cc1ccccc1 (some centres undefined) | > 1 | > 10 | – | – | – | – | – | – | > 124 | 74.5 | 8.2 | 12.8 | 3.3 | 2 | 3.9 | 17.9 | 63 | 13.2 | –
4 | CCOC(=O)c1ccc(C#CC2(O)CN3CCC2CC3)cc1 (centres undefined) | 4.25 | 10 (≈ 2.99 µg/mL) | – | – | – | 35.9 | 54.6 | 9.5 | 28.7 | 171 | 5.6 | 3.3 | 4 | >99 | – | – | – | – | –
5 | CCOC(=O)Cc1ccc(C#C[C@H]2CN3CCC2C[C@@H]3CO)cc1 (some centres undefined) | > 1 | > 10 | – | – | – | – | – | – | 14.6 | 156 | 22.9 | 32.3 | 5.2 | 3.6 | 3.3 | 14.6 | 73.4 | 8.4 | –
6 | OC[C@H]1CC2CCN1C[C@@H]2C#Cc1ccccc1 (some centres undefined) | > 1 | 10 (≈ 2.41 µg/mL) | – | – | – | – | – | – | > 124 | 166 | 25.6 | 14.5 | 6.5 | 2.8 | 2.7 | 13.1 | 69.6 | 11.8 | –
7 | CCOC(=O)Cc1ccc(C#C[C@H]2CN3CCC2C[C@H]3CO)cc1 (some centres undefined) | > 1 | – | – | – | – | – | – | – | > 92 | 155 | 50 | 64.7 | 5 | 10.7 | 11.8 | 25.2 | 41.5 | 10.8 | > 10
8 | OC[C@@H]1CC2CCN1C[C@@H]2C#Cc1cnc2ccccc2c1 (some centres undefined) | > 1 | > 10 | – | – | – | – | – | – | 80 | 169 | 19.1 | 7.1 | 1.7 | 5.9 | 12.3 | 27.5 | 40.6 | 13.7 | –
9 | OC1(C#Cc2ccc(OCc3ccccc3)cc2)CN2CCC1CC2 (centres undefined) | – | 1 (≈ 0.333 µg/mL) | 74.6 | 17 | 8.4 | >99 | – | – | 3.2 | 45 | 9.6 | 1.9 | 1.9 | – | – | – | – | – | –
10 | CCOC(=O)c1ccc(C#C[C@H]2CN3CCC2C[C@H]3CO)cc1 (some centres undefined) | > 1 | > 10 | – | – | – | – | – | – | 10.2 | 37.6 | 19.4 | 1.7 | 0.6 | 23.6 | 3.3 | 18.7 | 50.3 | 4.1 | –
11 | CC(C)OC(=O)c1ccc(C2=CN3CCC2CC3)cc1 | > 1 | 3 (≈ 0.814 µg/mL) | 44.4 | 42.8 | 12.8 | 74.5 | – | 25.5 | 1.1 | 152 | 23 | 7.2 | 14 | – | – | – | – | – | –
12 | CCCCCCOc1ccc(C#CC2(O)CN3CCC2CC3)cc1 (centres undefined) | – | 1 (≈ 0.327 µg/mL) | 20.4 | 65 | 14.6 | >99 | – | – | 4.7 | 15.9 | 5.6 | 0.5 | 0.7 | – | – | – | – | – | –
13 | Cc1cc(C)cc(C#CC2(O)CN3CCC2CC3)c1 (centres undefined) | > 1 | 10 (≈ 2.55 µg/mL) | – | – | – | 19.6 | 68.4 | 12 | 12.6 | 175 | 18.9 | 9.2 | 4.3 | – | – | 48.2 | 39.9 | 11.9 | –
14 | COc1ccc(COc2ccc(C#CC3(O)CN4CCC3CC4)cc2)cc1OC (centres undefined) | – | 1 (≈ 0.393 µg/mL) | – | – | – | 15.6 | 69.8 | 14.6 | 4.6 | 78.7 | 13.4 | 3.4 | 2 | – | – | 44.6 | 38.8 | 16.6 | –
15 | C1=C(c2ccc3ccccc3c2)C2CCN1CC2 | > 1 | 3 (≈ 0.706 µg/mL) | – | – | – | 35.9 | 35.2 | 28.9 | 12.3 | 101 | 34.1 | 24.2 | 11 | – | – | 33.8 | 52 | 14.2 | –

— ChEMBL document CHEMBL1137637, “Quinuclidine derivatives as potential antiparasitics” (Antimicrob Agents Chemother, 2007)
